According to ChEMBL document CHEMBL4004831, “Naphthalene diimide-polyamine hybrids as antiproliferative agents: Focus on the architecture of the polyamine chains” (Eur J Med Chem, 2017):
One block for each compound: values may come before it.

Assays:
Hs-578T = test: Growth inhibition of human Hs 578T cells incubated for 48 hrs by sulforhodamine B assay; assay type: functional
SK-MEL-5 = test: Growth inhibition of human SK-MEL-5 cells incubated for 48 hrs by sulforhodamine B assay; assay type: functional; details: SK-MEL-5, 48 h
MDA-MB-231 = test: Growth inhibition of human MDA-MB-231 cells incubated for 48 hrs by sulforhodamine B assay; assay type: functional; details: MDA-MB-231, 48 h
SR = test: Growth inhibition of human SR cells incubated for 48 hrs by sulforhodamine B assay; assay type: functional
CCRF-CEM = test: Growth inhibition of human CCRF-CEM cells incubated for 48 hrs by sulforhodamine B assay; assay type: functional
UACC-62 = test: Growth inhibition of human UACC62 cells incubated for 48 hrs by sulforhodamine B assay; assay type: functional; details: UACC-62, 48 h
IGROV-1 = test: Growth inhibition of human IGROV1 cells incubated for 48 hrs by sulforhodamine B assay; assay type: functional; details: IGROV-1, 48 h
U-251 = test: Growth inhibition of human U251 cells incubated for 48 hrs by sulforhodamine B assay; assay type: functional; details: U-251, 48 h
CAKI-1 = test: Growth inhibition of human Caki1 cells incubated for 48 hrs by sulforhodamine B assay; assay type: functional; details: CAKI-1, 48 h
TK-10 = test: Growth inhibition of human TK10 cells incubated for 48 hrs by sulforhodamine B assay; assay type: functional; details: TK-10, 48 h
Homo sapiens = organism: Homo sapiens; test: Stabilization of 5'Dabcyl/3'FAM labeled human telomeric sequence G-quadruplex DNA assessed as increase in melting temperature at 2.5 uM pretreated for 5 mins at 30 degreeC followed by 5 mins incubation at 95 degreeC by fluorescence assay
How it was run: (§1)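 FRET melting in LiP buffer (10 mM LiOH, 50 mM KCl, pH 7.0 with H3PO4), ex 488 nm, em 520 nm. Samples were held 5 min at 30 °C, heated at 1 °C/min to 95 °C, held 5 min, then re-annealed. Tm came from first derivatives; ΔTm = shift with ligand at 2.5; at least three runs.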

NCI-H226 = test: Growth inhibition of human NCI-H226 cells incubated for 48 hrs by sulforhodamine B assay; assay type: functional; details: NCI-H226, 48 h
HCT-116 = test: Growth inhibition of human HCT116 cells incubated for 48 hrs by sulforhodamine B assay; assay type: functional; details: HCT-116, 48 h
786-0 = test: Growth inhibition of human 786-0 cells incubated for 48 hrs by sulforhodamine B assay; assay type: functional; details: 786-0, 48 h
HL-60 = test: Growth inhibition of human HL60 cells incubated for 48 hrs by sulforhodamine B assay; assay type: functional; details: HL-60, 48 h
BT-549 = test: Growth inhibition of human BT549 cells incubated for 48 hrs by sulforhodamine B assay; assay type: functional; details: BT-549, 48 h
HCC 2998 = test: Growth inhibition of human HCC2998 cells incubated for 48 hrs by sulforhodamine B assay; assay type: functional; details: HCC 2998, 48 h
NCI/ADR-RES = test: Growth inhibition of human NCI-ADR-RES cells incubated for 48 hrs by sulforhodamine B assay; assay type: functional
ACHN = test: Growth inhibition of human ACHN cells incubated for 48 hrs by sulforhodamine B assay; assay type: functional
MOLT-4 = test: Growth inhibition of human MOLT4 cells incubated for 48 hrs by sulforhodamine B assay; assay type: functional; details: MOLT-4, 48 h
NCI-H322M = test: Growth inhibition of human NCI-H322M cells incubated for 48 hrs by sulforhodamine B assay; assay type: functional
SNB-75 = test: Growth inhibition of human SNB75 cells incubated for 48 hrs by sulforhodamine B assay; assay type: functional; details: SNB-75, 48 h
SF-539 = test: Growth inhibition of human SF539 cells incubated for 48 hrs by sulforhodamine B assay; assay type: functional; details: SF-539, 48 h
UO-31 = test: Growth inhibition of human UO31 cells incubated for 48 hrs by sulforhodamine B assay; assay type: functional; details: UO-31, 48 h
SN12C = test: Growth inhibition of human SN12C cells incubated for 48 hrs by sulforhodamine B assay; assay type: functional
NCI-H460 = test: Growth inhibition of human NCI-H460 cells incubated for 48 hrs by sulforhodamine B assay; assay type: functional; details: NCI-H460, 48 h
EKVX = test: Growth inhibition of human EKVX cells incubated for 48 hrs by sulforhodamine B assay; assay type: functional
UACC-257 = test: Growth inhibition of human UACC257 cells incubated for 48 hrs by sulforhodamine B assay; assay type: functional; details: UACC-257, 48 h
SF-295 = test: Growth inhibition of human SF295 cells incubated for 48 hrs by sulforhodamine B assay; assay type: functional; details: SF-295, 48 h
COLO 205 = test: Growth inhibition of human COLO205 cells incubated for 48 hrs by sulforhodamine B assay; assay type: functional; details: COLO 205, 48 h
RPMI-8226 = test: Growth inhibition of human RPMI8226 cells incubated for 48 hrs by sulforhodamine B assay; assay type: functional; details: RPMI-8226, 48 h
SW-620 = test: Growth inhibition of human SW620 cells incubated for 48 hrs by sulforhodamine B assay; assay type: functional; details: SW-620, 48 h
NCI-H522 = test: Growth inhibition of human NCI-H522 cells incubated for 48 hrs by sulforhodamine B assay; assay type: functional; details: NCI-H522, 48 h
OVCAR-4 = test: Growth inhibition of human OVCAR4 cells incubated for 48 hrs by sulforhodamine B assay; assay type: functional; details: OVCAR-4, 48 h
A549 = test: Growth inhibition of human A549/ATCC cells incubated for 48 hrs by sulforhodamine B assay; assay type: functional; details: A549, 48 h
K562 = test: Growth inhibition of human K562 cells incubated for 48 hrs by sulforhodamine B assay; assay type: functional; details: K562, 48 h
HCT-15 = test: Growth inhibition of human HCT15 cells incubated for 48 hrs by sulforhodamine B assay; assay type: functional; details: HCT-15, 48 h
SNB-19 = test: Growth inhibition of human SNB19 cells incubated for 48 hrs by sulforhodamine B assay; assay type: functional; details: SNB-19, 48 h
OVCAR-3 = test: Growth inhibition of human OVCAR3 cells incubated for 48 hrs by sulforhodamine B assay; assay type: functional; details: OVCAR-3, 48 h
A498 = test: Growth inhibition of human A498 cells incubated for 48 hrs by sulforhodamine B assay; assay type: functional; details: A498, 48 h
HOP-62 = test: Growth inhibition of human HOP62 cells incubated for 48 hrs by sulforhodamine B assay; assay type: functional; details: HOP-62, 48 h
[1] = Stabilization of 5'Dabcyl/3'FAM labeled duplex DNA (unknown origin) assessed as increase in melting temperature at 2.5 uM pretreated for 5 mins at 30 degreeC followed by 5 mins incubation at 95 degreeC by fluorescence assay; how it was run: as §1
KM12 = test: Growth inhibition of human KM12 cells incubated for 48 hrs by sulforhodamine B assay; assay type: functional; details: KM12, 48 h
M14 = test: Growth inhibition of human M14 cells incubated for 48 hrs by sulforhodamine B assay; assay type: functional; details: M14, 48 h
LOX IMVI = test: Growth inhibition of human LOXIMVI cells incubated for 48 hrs by sulforhodamine B assay; assay type: functional

GI50 (SK-MEL-5): 730 nM
GI50 (MDA-MB-231): 2680 nM
GI50 (CCRF-CEM): 700 nM
GI50 (U-251): 787 nM
ΔTm (Homo sapiens): 22.2 °C
GI50 (NCI-H226): 2260 nM
GI50 (HCT-116): 742 nM
GI50 (786-0): 2280 nM
GI50 (HL-60): 1060 nM
GI50 (BT-549): 2230 nM
GI50 (HCC 2998): 810 nM
GI50 (ACHN): 3720 nM
GI50 (MOLT-4): 939 nM
GI50 (NCI-H322M): 2140 nM
GI50 (NCI-H460): 767 nM
GI50 (COLO 205): 690 nM
GI50 (RPMI-8226): 1950 nM
GI50 (SW-620): 641 nM
GI50 (NCI-H522): 1460 nM
GI50 (OVCAR-4): 713 nM
GI50 (A549): 1580 nM
GI50 (K562): 1900 nM
GI50 (HCT-15): 4460 nM
GI50 (OVCAR-3): 338 nM
ΔTm [1]: 9.1 °C
Structure (SMILES): COc1ccccc1CNCCCN1C(=O)c2ccc3c4c(ccc(c24)C1=O)C(=O)N(CCCCNCCCN)C3=O
GI50 (Hs-578T): 2300 nM
GI50 (SR): 38 nM
GI50 (UACC-62): 1100 nM
GI50 (IGROV-1): 1440 nM
GI50 (CAKI-1): 13200 nM
GI50 (TK-10): 2620 nM
GI50 (NCI/ADR-RES): 5990 nM
GI50 (SNB-75): 16700 nM
GI50 (SF-539): 1680 nM
GI50 (UO-31): 3520 nM
GI50 (SN12C): 947 nM
GI50 (EKVX): 2060 nM
GI50 (UACC-257): 916 nM
GI50 (SF-295): 3660 nM
GI50 (SNB-19): 1320 nM
GI50 (A498): 4400 nM
GI50 (HOP-62): 2980 nM
GI50 (KM12): 2550 nM
GI50 (M14): 1900 nM
GI50 (LOX IMVI): 1030 nM

GI50 (SK-MEL-5): 288 nM
GI50 (MDA-MB-231): 1220 nM
GI50 (CCRF-CEM): 550 nM
GI50 (U-251): 1240 nM
ΔTm (Homo sapiens): 12.9 °C
GI50 (NCI-H226): 1560 nM
GI50 (HCT-116): 344 nM
GI50 (786-0): 1530 nM
GI50 (HL-60): 810 nM
GI50 (BT-549): 1950 nM
GI50 (HCC 2998): 635 nM
GI50 (ACHN): 1110 nM
GI50 (MOLT-4): 546 nM
GI50 (NCI-H322M): 1900 nM
GI50 (NCI-H460): 657 nM
GI50 (COLO 205): 233 nM
GI50 (RPMI-8226): 1720 nM
GI50 (SW-620): 357 nM
GI50 (NCI-H522): 919 nM
GI50 (OVCAR-4): 197 nM
GI50 (A549): 1220 nM
GI50 (K562): 494 nM
GI50 (HCT-15): 550 nM
GI50 (OVCAR-3): 593 nM
ΔTm [1]: 1.5 °C
Structure (SMILES): COc1ccccc1CNCCCN1C(=O)c2ccc3c4c(ccc(c24)C1=O)C(=O)N(CCCOCCCCOCCCN)C3=O
GI50 (Hs-578T): 2020 nM
GI50 (SR): 346 nM
GI50 (UACC-62): 742 nM
GI50 (IGROV-1): 1260 nM
GI50 (CAKI-1): 1830 nM
GI50 (TK-10): 1970 nM
GI50 (NCI/ADR-RES): 1470 nM
GI50 (SNB-75): 1790 nM
GI50 (SF-539): 1680 nM
GI50 (UO-31): 1550 nM
GI50 (SN12C): 918 nM
GI50 (EKVX): 1180 nM
GI50 (UACC-257): 283 nM
GI50 (SF-295): 1420 nM
GI50 (SNB-19): 1530 nM
GI50 (A498): 1320 nM
GI50 (HOP-62): 2660 nM
GI50 (KM12): 1270 nM
GI50 (M14): 1090 nM
GI50 (LOX IMVI): 760 nM
